Source: PubChem (several laboratories)
Insulin prom up: MIN6 insulin promoter up-regulation; z-score at 5 µM; MIN6 insulin promoter-GFP reporter, high-content imaging; hits give high values; 190,000 tested, 0.3% active;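 active means z-score above 3 at 5 µM with at least 500 cells counted in the well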
Autophagy mod: alters autophagy in cells; MEF GFP-LC3 puncta imaging; test concentration mostly 10 µM; calls only at 10 µM (by protocol); 190,000 tested, 0.98% active;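 active means percentage of spot-positive cells more than 3 SD above its plate mean, without a fluorescence outlier flag or 80% toxicity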;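 further: spot-positive cell cutoff set from DMSO-treated cells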
bCat nuc transl: modulators of beta-catenin nuclear translocation. nuclear translocation activity, % at 5 µM. AID 1665. 190,000 tested, 0.3% active. HeLa beta-catenin nuclear translocation, immunofluorescence imaging;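 active means nuclear translocation activity above 50% at 5 µM, with a well cell count of 50 or more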;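 further: per-cell ratio of nuclear to cytoplasmic median beta-catenin stain intensity; plate controls were DMSO negative control for no effect and GSK-3 inhibitor IX positive control for full effect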
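assay system = human HeLa cells, endogenous beta-catenin | times = compound treatment 24 h, 37°C, 5% CO2 | detection = Anti-beta-catenin immunofluorescence on PFA-fixed, Triton-permeabilized cells, DAPI nuclei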
TbHK1 inh: T. brucei hexokinase 1 inhibition. recombinant TbHK1, G6PDH-coupled NADH A340. 220,000 tested, 0.11% active. AID 1430. inhibition, % at 10 µM;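 active means inhibition of 50% or more in the single-dose primary screen; inactive means inhibition below 50%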
MT stabilize HCS: microtubule stabilization, imaging screen; HeLa tubulin immunostaining HCS, 24 h; share of cells brighter than vehicle mean+2SD; % tubulin-high responders, % at 10 µM; 200,000 tested, 0.83% active;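 active means plate Z-score above 3 for both tubulin-high and condensed-nucleus cell shares, with cell loss under 80%, at 10 µM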;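 further: anti alpha tubulin signal scored within the nucleus-defined area of each cell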
Active calls of the source: *. This is a sample that favours compounds with a hit; in the whole collection about 1.9% have one here.

How did O=C(Cc1csc(Nc2nc(=S)[nH]c3ccccc23)n1)N1CCN(c2cccc(C(F)(F)F)c2)CC1 do in these assays?
Insulin prom up: -0.65; Autophagy mod: active; bCat nuc transl: -2.4; TbHK1 inh: -5.6; MT stabilize HCS: 6.7

Results for COc1ccc2c(c1)N(C)/C(=C1/SC(=NCc3ccccc3)N(c3ccccc3)C1=O)S2 ?
Insulin prom up: -0.78; Autophagy mod: active; bCat nuc transl: -0.7; TbHK1 inh: -3.6; MT stabilize HCS: 3.0

How did Clc1ccc(-c2nnc(Sc3nc4ccccc4o3)c3ccccc23)cc1 do in these assays?
Autophagy mod: inactive; bCat nuc transl: -2.8; TbHK1 inh: -0.4; MT stabilize HCS: 10.8

How did Cc1nnc(SCC(=O)N(C)c2ccccc2)n1Cc1ccccc1 do in these assays?
Insulin prom up: -0.15; Autophagy mod: inactive; bCat nuc transl: 0.1; TbHK1 inh: 7.4; MT stabilize HCS: 4.9

What do the screens show for `CN(c1ccccc1)S(=O)(=O)c1ccc(Cl)c(C(=O)Nc2nc3ccccc3[nH]2)c1`?
Insulin prom up: -0.7; Autophagy mod: inactive; bCat nuc transl: 1.6; TbHK1 inh: 26.1; MT stabilize HCS: 3.8

How did O=C(NNc1c(Cl)cccc1Cl)c1cccs1 do in these assays?
Insulin prom up: -0.32; bCat nuc transl: 0.7; TbHK1 inh: -3.9

Results for Cn1c(Cn2nnc3ccccc32)nnc1SCC(=O)Nc1nccs1 ?
Autophagy mod: active; bCat nuc transl: 0.0; TbHK1 inh: -6.5; MT stabilize HCS: 5.1

What do the screens show for `CN(C)/C=C/C(=C\C(=O)C(F)(F)F)Nc1ccc(C(F)(F)F)cc1`?
Insulin prom up: -0.16; Autophagy mod: inactive; bCat nuc transl: 0.9; TbHK1 inh: -19.2; MT stabilize HCS: 3.3

Results for COc1ccc(-n2c(Cc3cccn3C)nnc2SCC(=O)Nc2cccc(C)c2C)cc1 ?
Insulin prom up: 3.05*; bCat nuc transl: -0.4; TbHK1 inh: -13.7; MT stabilize HCS: 3.2

How did Cc1ccc(C(C(=O)NCc2ccco2)N(C(=O)CNC(=O)c2cccs2)c2c(C)cc(C)cc2C)cc1 (configuration not stated) do in these assays?
Insulin prom up: 0.63; Autophagy mod: active; bCat nuc transl: 5.3; TbHK1 inh: 4.5; MT stabilize HCS: 6.8

How did Cc1nn(-c2ccccc2)c(N)c1N=Nc1ccc2ccccc2c1 do in these assays?
Insulin prom up: -0.73; Autophagy mod: inactive; bCat nuc transl: -3.4; TbHK1 inh: -12.6; MT stabilize HCS: 2.5

What do the screens show for `O=C(Nc1nc2ccccc2n1Cc1ccccc1)c1ccc(COc2ccccc2[N+](=O)[O-])o1`?
Autophagy mod: active; TbHK1 inh: -10.2; MT stabilize HCS: 10.7

What do the screens show for `CCN1/C(=C2\OC(=S)N(C)C2=O)C=Cc2ccccc21`?
Autophagy mod: inactive; bCat nuc transl: -0.8; TbHK1 inh: -16.7; MT stabilize HCS: 9.3

What do the screens show for `Cc1cccc(NC(=S)NC(C)(C)CC(C)(C)C)c1`?
Insulin prom up: -3.95; Autophagy mod: inactive; bCat nuc transl: -1.7; TbHK1 inh: 6.9; MT stabilize HCS: 5.2

Results for CCOc1ccc(N(C(=O)CNC(=O)c2cccs2)C(C(=O)NCC2CCCO2)c2ccc(OC)c(OC)c2)cc1 (configuration not stated) ?
Insulin prom up: 0.43; Autophagy mod: active; bCat nuc transl: 0.3; TbHK1 inh: -11.3; MT stabilize HCS: 2.7

Results for O=C(N/N=C/c1ccc2c(c1)OCO2)c1sc2cc(Cl)ccc2c1Cl ?
Insulin prom up: -0.39; Autophagy mod: inactive; bCat nuc transl: -0.7; TbHK1 inh: -2.7; MT stabilize HCS: 19.0*

Results for CCN1/C(=C2\SC(=S)N(Cc3ccccc3)C2=O)Sc2ccccc21 ?
Insulin prom up: -0.1; Autophagy mod: active; bCat nuc transl: 0.5; TbHK1 inh: 8.2; MT stabilize HCS: 8.8

Results for COc1ccc(Nc2oc(-c3ccc(OC)cc3)nc2C#N)cc1 ?
Insulin prom up: -1.18; bCat nuc transl: 0.5; TbHK1 inh: -29.4

Results for COc1ccc(NC(=O)/C(Cl)=C(/Cl)S(=O)(=O)Cc2ccccc2)cn1 ?
Autophagy mod: active; bCat nuc transl: -2.2; TbHK1 inh: -0.1; MT stabilize HCS: 1.7

What do the screens show for `Cc1ccc(C(=O)NC(=S)NNS(=O)(=O)c2ccc(C)cc2)cc1`?
Insulin prom up: 0.03; Autophagy mod: inactive; bCat nuc transl: -0.2; TbHK1 inh: 17.4; MT stabilize HCS: 2.3

What do the screens show for `COc1ccc2c(CC(=O)Nc3ccccc3OC)coc2c1`?
Insulin prom up: 2.02; Autophagy mod: inactive; bCat nuc transl: 1.5; TbHK1 inh: 2.7; MT stabilize HCS: 4.6

Results for COc1ccc(OCC(=O)Nc2ccc(S(=O)(=O)Nc3nc(C)cc(C)n3)cc2)cc1 ?
Insulin prom up: -0.01; Autophagy mod: inactive; bCat nuc transl: 0.9; TbHK1 inh: 7.9; MT stabilize HCS: 7.2

What do the screens show for `COc1ccc(-c2nn(-c3ccccc3)cc2/C=C/C(=O)N2CCN(c3ccccn3)CC2)cc1`?
Insulin prom up: -1.2; Autophagy mod: inactive; bCat nuc transl: -0.6; TbHK1 inh: -8.2; MT stabilize HCS: 1.7

How did CCN(CC)CCCNc1oc(-c2cccc(Cl)c2)nc1C#N do in these assays?
Insulin prom up: -0.9; Autophagy mod: active; bCat nuc transl: 2.8; TbHK1 inh: -16.1; MT stabilize HCS: 2.5

Results for Cc1ccc(O)c(C(=O)c2cnc3c(c2)CN(C)C(=O)N3)c1 ?
Insulin prom up: 0.96; Autophagy mod: inactive; bCat nuc transl: -0.3; TbHK1 inh: -22.1; MT stabilize HCS: 6.9

How did CCOc1ccc(Nc2oc(-c3ccc(Cl)cc3)nc2C#N)cc1 do in these assays?
Insulin prom up: -0.53; Autophagy mod: inactive; bCat nuc transl: 0.0; TbHK1 inh: -8.3; MT stabilize HCS: 32.8*

Results for O=C(Nc1cccc(Cl)c1)/C(=C\c1cccnc1)NC(=O)c1ccco1 ?
Insulin prom up: 0.02; Autophagy mod: inactive; bCat nuc transl: -1.1; TbHK1 inh: -3.6; MT stabilize HCS: 4.5

Results for COc1ccc(N(CC(=O)NCc2ccncc2)S(=O)(=O)c2ccccc2[N+](=O)[O-])c(OC)c1 ?
Insulin prom up: -0.39; Autophagy mod: inactive; bCat nuc transl: -0.4; TbHK1 inh: 2.2; MT stabilize HCS: 3.0

Results for CCCCOc1ccccc1NC(=O)Cn1c(-c2nonc2N)nc2ccccc21 ?
Insulin prom up: -0.8; Autophagy mod: active; bCat nuc transl: 0.5; TbHK1 inh: -0.5; MT stabilize HCS: 27.4*

What do the screens show for `Cc1c(NC(=O)COC(=O)CCC(=O)c2ccc(Cl)cc2)c(=O)n(-c2ccccc2)n1C`?
Insulin prom up: 0.04; Autophagy mod: inactive; bCat nuc transl: -3.1; TbHK1 inh: -0.9; MT stabilize HCS: 1.5

How did CC(C)c1nc(SCC(=O)Nc2cccc(C(F)(F)F)c2)c2c(=O)n(C)c(=O)n(C)c2n1 do in these assays?
Insulin prom up: 0.04; bCat nuc transl: -2.4; TbHK1 inh: -5.8; MT stabilize HCS: 5.5

Results for Cc1ccc(N=Nc2c(N)nn(-c3ccccc3)c2N)cc1 ?
Autophagy mod: inactive; bCat nuc transl: 1.6; TbHK1 inh: -18.8; MT stabilize HCS: 10.3*

How did Cc1ccc(C2c3c(C)nn(-c4ccc([N+](=O)[O-])cc4)c3N=C3C(=O)Nc4ccccc4N32)cc1 (configuration not stated) do in these assays?
Insulin prom up: -0.06; Autophagy mod: inactive; bCat nuc transl: -4.7; TbHK1 inh: -21.7; MT stabilize HCS: 3.6
